pIC50: −log10 of the molar value. In brackets after ≈: the same amount, converted by molar mass.
Tests used:
[1] = Solubility of the compound in 0.1 M sodium phosphate buffer at pH 7.4; type: physicochemical
Outline: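 Measured in 0.1 M sodium phosphate buffer, pH 7.4, with 1% DMSO present.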

[2] = biological target: T1, Bifunctional epoxide hydrolase 2 (Homo sapiens, UniProt P34913); experiment: Inhibition of human soluble epoxide hydrolase by kinetic fluorescent assay
T1 sequence (P34913 whole entry): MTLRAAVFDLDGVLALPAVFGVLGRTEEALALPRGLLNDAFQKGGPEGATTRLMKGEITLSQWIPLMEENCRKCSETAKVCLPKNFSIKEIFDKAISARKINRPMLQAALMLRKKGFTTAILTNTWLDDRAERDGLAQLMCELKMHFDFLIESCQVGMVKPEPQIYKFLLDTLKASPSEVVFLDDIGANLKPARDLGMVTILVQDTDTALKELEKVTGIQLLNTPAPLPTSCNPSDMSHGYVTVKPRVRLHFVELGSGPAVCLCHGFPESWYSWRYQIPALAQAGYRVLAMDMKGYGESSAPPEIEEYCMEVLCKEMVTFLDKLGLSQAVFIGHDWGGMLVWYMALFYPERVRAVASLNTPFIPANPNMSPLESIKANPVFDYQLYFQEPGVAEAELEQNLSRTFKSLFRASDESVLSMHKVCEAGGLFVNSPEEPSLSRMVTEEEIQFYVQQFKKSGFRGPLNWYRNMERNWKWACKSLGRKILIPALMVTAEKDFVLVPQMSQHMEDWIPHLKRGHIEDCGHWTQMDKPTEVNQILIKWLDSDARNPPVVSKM
Outline: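 Human sEH enzyme, kinetic fluorescence read-out; each value is the mean of three separate experiments.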

Structure (SMILES) | solubility ([1]; buffer) [µM] | pIC50 [2] | solubility ([1]; sodium phosphate buffer, read-out: solubility) [µM]
CC1(C)C2CCC1(C)C(NC(=O)NCCCCCCCCNC(=O)NC1CC3CCC1(C)C3(C)C)C2 (stereo not given) | 10 (≈ 5.03 µg/mL) | 9.40 | 
O=C(NCCCCNC(=O)NCc1ccco1)NCc1ccco1 | 225 (≈ 75.2 µg/mL) | 5.74 | 
CC1(C)C2CCC1(C)C(NC(=O)NCCCCNC(=O)NC1CC3CCC1(C)C3(C)C)C2 (stereo not given) | 10 (≈ 4.47 µg/mL) | 8.64 | 
O=C(Nc1ccc(OC(F)(F)F)cc1)N[C@H]1CC[C@H](Oc2ccc(C(=O)O)cc2)CC1 |  |  | 5 (≈ 2.19 µg/mL)
CC1(C)[C@@H]2CC[C@@]1(C)C(NC(=O)Nc1ccccc1F)C2 (mixture of isomers) | 225 | 7.30 | 
O=C(NCCCCCCCCNC(=O)NCc1ccco1)NCc1ccco1 | 50 (≈ 19.5 µg/mL) |  | 
O=C(Nc1ccc(OC(F)(F)F)cc1)NC1CC2CCC1C2 (stereo not given) |  | 9.40 | 
O=C(NCc1ccco1)NCC12CC3CC(CC(C3)C1)C2 | 300 (≈ 86.5 µg/mL) | 7.35 | 
CCOC(=O)CNC(=O)NC1CC2CCC1C2 (stereo not given) | > 2000 | 5.80 | 
O=C(NCCCCNC(=O)NC1CC2C=CC1C2)NC1CC2C=CC1C2 (stereo not given) |  | 7.68 | 
O=C(Nc1ccccc1F)NC1CC2CCC1C2 (stereo not given) | 325 (≈ 80.7 µg/mL) | 8.17 | 
CC1(C)C2CCC1(C)C(NC(=O)Nc1ccc(OC(F)(F)F)cc1)C2 (stereo not given) |  | 8.60 | 
O=C(NC1CC2C=CC1C2)NC1C2CC3CC(C2)CC1C3 (stereo not given) |  | 9.05 | 
O=C(NCCCCCCNC(=O)NCc1ccco1)NCc1ccco1 | 100 (≈ 36.2 µg/mL) | 7.06 | 
O=C(NC1CC2C=CC1C2)N[C@H]1CC[C@H](Oc2ccc(C(=O)O)cc2)CC1 (stereo not given in full) | 350 (≈ 130 µg/mL) | 8.82 | 
CCCCCCCCNC(=O)NC1CC2CCC1(C)C2(C)C (stereo not given) | 125 (≈ 38.6 µg/mL) | 8.19 | 
CCOC(=O)CNC(=O)NC1CC2CCC1(C)C2(C)C (stereo not given) | > 2000 | 5.66 | 
CC1(C)[C@H]2CC[C@]1(C)C(NC(=O)Nc1ccccc1F)C2 (mixture of isomers) |  | 8.43 | 
CC1(C)C2CCC1(C)C(NC(=O)Nc1ccccc1F)C2 (stereo not given) | 225 (≈ 65.3 µg/mL) | 7.84 | 
O=C(NCc1ccco1)Nc1ccccc1F | 425 (≈ 99.5 µg/mL) | 6.20 | 
CC12CCC(NC(=O)N[C@H]3CC[C@H](Oc4ccc(C(=O)O)cc4)CC3)(OC1=O)C2(C)C (stereo not given in full) | 300 (≈ 129 µg/mL) | 7.45 | 
O=C(NCCCCNC(=O)NC1CC2CCC1C2)NC1CC2CCC1C2 (stereo not given) | 75 (≈ 27.2 µg/mL) | 7.93 | 
O=C(NCCCCCCCCCCNC(=O)NC1CC2C=CC1C2)NC1CC2C=CC1C2 (stereo not given) |  | 9.40 | 
O=C(NCC12CC3CC(CC(C3)C1)C2)NC1CC2C=CC1C2 (stereo not given) |  | 9.15 | 
O=C(NCCCCCCCCNC(=O)NC1CC2CCC1C2)NC1CC2CCC1C2 (stereo not given) |  | 9.40 | 

— ChEMBL document CHEMBL4665720, “Bioisosteric substitution of adamantane with bicyclic lipophilic groups improves water solubility of human soluble epoxide hydrolase inhibitors” (Bioorg Med Chem Lett, 2020)
